# Laboratory results reported in publication PMC9298202 (Chemmedchem, 2021).
# What was measured:
# [1] = system: Leishmania braziliensis amastigote forms; experiment: In vitro activity on amastigote; assay type: cell-based; settings: for Selectivity index Amastigote forms: L. braziliensis, IC50 macrophages toxicity/IC50 activity; for IC50: Leishmania braziliensis, read-out: Activity IC50 Amastigote forms
# Summary of the method: (§1)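 J774.2 macrophages were infected with promastigotes, which became intracellular amastigotes within 1 day; test compounds were then added. IC50 came from linear regression of Kc values at 1, 10, 25 and 200 µM, averaging four determinations.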
# J774.2 macrophages = experiment: Cytotoxicity in J774.2 macrophages; assay type: cell-based; settings: Mus musculus, J774.2, 72 h, read-out: Toxicity in macrophages IC50
# [2] = system: Leishmania infantum amastigote forms; experiment: In vitro activity on amastigote; assay type: cell-based; settings: for Selectivity index Amastigote forms: L. infantum, IC50 macrophages toxicity/IC50 activity; for IC50: Leishmania infantum, read-out: Activity IC50 Amastigote forms
# [3] = system: Leishmania donovani amastigote forms; experiment: In vitro activity on amastigote; assay type: cell-based; settings: for Selectivity index Amastigote forms: L. donovani, IC50 macrophages toxicity/IC50 activity; for IC50: Leishmania donovani, read-out: Activity IC50 Amastigote forms
# Summary of the method: as §1
# [4] = system: Fe-SOD in L. infantum promastigotes; experiment: Fe-SOD inhibition, L. infantum; assay type: biochemical, Leishmania infantum; settings: extent reached in the tested concentration range (Figure 6)
# Summary of the method: (§2)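 Promastigotes or T. cruzi epimastigotes were grown in MTL (HBSS + 10% heat-inactivated FBS) at 26 °C to ~1×10^7/mL. Log-phase cells were pelleted and held 24 h at 27 °C to excrete SOD. Filtered supernatant was fractionated with 35% then 85% ammonium sulphate and desalted on Sephadex G-25. Activity was measured as NBT reduction (methionine, riboflavin, Triton X-100) at 560 nm before and after 10 min UV illumination.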
# [5] = system: Trypanosoma cruzi SN3 epimastigote forms; experiment: Epimastigote assay, T. cruzi SN3; assay type: cell-based; settings: for Selectivity index Epimastigote forms: T. cruzi SN3, IC50 Vero cell toxicity/IC50 activity; for IC50: Trypanosoma cruzi, read-out: Activity IC50 Epimastigote forms
# Summary of the method: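 SN3 epimastigotes (Rhodnius prolixus isolate, Colombia) were grown at 28 °C in Grace's Insect Medium + 10% inactivated FBS. Exponential-phase cells were plated at 5×10^4 parasites/well with test compound in MTL medium at 100, 50, 25, 12,5 and 6,25 µM. Counts after 72 h used a Neubauer chamber. IC50 came from linear regression of Kc values; SI = Vero IC50/epimastigote IC50.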
# [6] = system: Leishmania infantum promastigote forms; experiment: In vitro activity on promastigote; assay type: cell-based; settings: for Selectivity index Promastigote forms: L. infantum, IC50 macrophages toxicity/IC50 activity; for IC50: Leishmania infantum, read-out: Activity IC50 Promastigote forms
# Vero cells = experiment: Cytotoxicity in Vero cells; assay type: cell-based; settings: Chlorocebus sabaeus, Vero, 72 h, read-out: Vero cells toxicity IC50
# Summary of the method: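 Vero cells were grown in RPMI + 10% inactivated FBS at 37 °C in humidified 5% CO2. They were resuspended at 1×10^5 cells/mL, cultured 2 days, then given fresh medium with test compound for 72 h. Viability was read by flow cytometry. IC50 was derived by linear regression from Kc values; results average four determinations.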
# [7] = system: Leishmania braziliensis promastigote forms; experiment: In vitro activity on promastigote; assay type: cell-based; settings: for Selectivity index Promastigote forms: L. braziliensis, IC50 macrophages toxicity/IC50 activity; for IC50: Leishmania braziliensis, read-out: Activity IC50 Promastigote forms
# Summary of the method: (§3)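 Extracellular promastigotes were tested at 1, 10, 25 and 200 µM, and IC50 was derived by linear regression from Kc values, averaging four determinations.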
# [8] = system: Leishmania donovani promastigote forms; experiment: In vitro activity on promastigote; assay type: cell-based; settings: for Selectivity index Promastigote forms: L. donovani, IC50 macrophages toxicity/IC50 activity; for IC50: Leishmania donovani, read-out: Activity IC50 Promastigote forms
# Summary of the method: as §3
# [9] = system: Fe-SOD in T. cruzi epimastigotes; experiment: Fe-SOD inhibition, T. cruzi; assay type: biochemical, Trypanosoma cruzi; settings: extent reached in the tested concentration range (Figure 9)
# Summary of the method: as §2
# [10] = system: Trypanosoma cruzi SN3 trypomastigote forms; experiment: Trypomastigote activity, T. cruzi SN3; assay type: cell-based
# [11] = system: Trypanosoma cruzi SN3 amastigote forms; experiment: Amastigote assay, T. cruzi SN3; assay type: cell-based
# Summary of the method: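 Vero cells in RPMI + 10% inactivated FBS (37 °C, 5% CO2) were seeded at 1×10^4 cells/well on coverslips for 2 days. They were infected 10:1 with SN3 metacyclic forms, obtained by 12-day culture of epimastigotes at 28 °C in modified Grace's medium (~40% metacyclic). After 24 h, cells were washed and exposed to 6.25–100 µM for 72 h. Giemsa-stained amastigotes were counted; IC50 from four determinations; SI used Vero IC50.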
# [12] = T. cruzi SN3, IC50 Vero cell toxicity/IC50 activity
IC50 [1],IC50 [2],IC50 [3],IC50 [5],IC50 [6],IC50 [7],IC50 [8],SMILES,Selectivity index Amastigote forms [1],IC50 (J774.2 macrophages),Selectivity index Amastigote forms [2],Selectivity index Amastigote forms [3],Selectivity index Epimastigote forms [5],Selectivity index Promastigote forms [6],IC50 (Vero cells),Selectivity index Promastigote forms [7],Selectivity index Promastigote forms [8],further results
2.3 ± 0.2 µM,2.7 ± 0.1 µM,2.5 µM,15.7 ± 0.5 µM,1.6 ± 0.2 µM,1.5 ± 0.2 µM,3.6 ± 0.4 µM,"c1cnc(NCCCn2ccnc2)cn1 [4 b, N‐(3‐(1H‐imidazol‐1‐yl)propyl)pyrazin‐2‐amine]",10,23.8 ± 1.9 µM,9,9,2 (2),15,26.8 ± 0.9 µM,16,7,extent of inhibition of enzymatic activity [4]: more than 80%
6.6 ± 0.6 µM,11.9 ± 0.7 µM,2.7 ± 0.3 µM,9.4 ± 0.7 µM,14.7 ± 0.6 µM,7.6 ± 0.5 µM,2 ± 0.4 µM,"c1ccc2c(NCCCn3ccnc3)ncnc2c1 [3 b, N ‐[3‐(1H‐imidazol‐1‐yl)propyl]quinazolin‐4‐amine]",7,45.9 ± 2.8 µM,4,17,13,3,121 ± 6.3 µM,6,23,"extent of inhibition of enzyme activity [9]: approximately 50%; Selectivity index Trypomastigote forms [10, 12]: 93; IC50 ([10]; Trypanosoma cruzi, read-out: Activity IC50 Trypomastigote forms): 1.3 ± 0.6 µM; Selectivity index Amastigote forms [11, 12]: 50; IC50 ([11]; Trypanosoma cruzi, read-out: Activity IC50 Amastigote forms): 2.4 µM"
